# Experimental data published in ChEMBL document CHEMBL3734708, “Synthesis, cytotoxicity and antiviral evaluation of new series of imidazo[4,5-g]quinoline and pyrido[2,3-g]quinoxalinone derivatives” (Eur J Med Chem, 2015).
# Columns and labels:
# [1] = tested on: Mammalian orthoreovirus 1; assay: Antiviral activity against Reovirus 1 ATCC VR- 214 infected in BHK21 cells assessed as protection against virus-induced cytopathic effect after 3 or 4 days by MTT assay; assay type: functional, cell-based; conditions: Mammalian orthoreovirus 1, ATCC VR- 214, BHK-21
# Summary of the method: (§1)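 BHK-21 (YFV, Reo-1) or MDBK (BVDV) cells seeded at 5 × 10^4 or 3 × 10^4 cells/well and grown overnight to confluence. Monolayers infected at m.o.i. 0.01 in maintenance medium (MEM-Earle, 0.5% inactivated FBS). Serial compound dilutions added 2 h after infection; 37 °C for 3-4 days. Viability read by MTT. EC50 by linear regression versus untreated controls; mean of three determinations.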
# [2] = Cytotoxicity against human MT4 cells assessed as reduction in cell proliferation after 96 hrs by MTT assay; assay type: cell-based
# Summary of the method: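 MT-4 cells in exponential growth seeded at 1 × 10^5 cells/mL in RPMI-1640 with 10% FBS and penicillin/streptomycin. Cultured with serial compound dilutions at 37 °C, 5% CO2. MTT viability after 96 h. CC50 by linear regression against untreated controls. Mean of three independent determinations.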
# [3] = tested on: Respiratory syncytial virus; assay: Antiviral activity against RSVA2 ATCC VR-1540 infected in african green monkey Vero-76 cells after 5 days by plaque reduction assay; assay type: functional, organism-based; conditions: human respiratory syncytial virus, A2 ATCC VR-1540, Vero 76, 120 h
# [4] = tested on: Human poliovirus 1 strain Sabin; assay: Antiviral activity against Human poliovirus 1 strain Sabin 1 virus infected in african green monkey Vero-76 cells after 2 days by plaque reduction assay; assay type: functional, organism-based; conditions: Enterovirus C, 1, Vero 76, 48 h
# [5] = Cytotoxicity against MDBK cells assessed as reduction in cell viability after 72 hrs by MTT assay; assay type: cell-based, Bos taurus; conditions: cattle
# Summary of the method: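 MDBK cells seeded at 6 × 10^5 cells/mL in MEM-E with L-glutamine, 1 mM sodium pyruvate, kanamycin and 10% horse serum. Mock-infected cultures held with serial compound dilutions at 37 °C, 5% CO2. MTT viability read after 72 h. 50% cytotoxic concentration from linear regression as % of untreated controls. Three independent determinations.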
# [6] = tested on: Vesicular stomatitis virus; assay: Antiviral activity against VSV Indiana ATCC VR-158 infected in african green monkey Vero-76 cells after 2 days by plaque reduction assay; assay type: functional, organism-based; conditions: Indiana ATCC VR-158, Vero 76, 48 h
# Human alphaherpesvirus 1 = assay: Antiviral activity against HSV-1 KOS ATCC VR- 1493 infected in african green monkey Vero-76 cells after 3 days by plaque reduction assay; assay type: functional, organism-based; conditions: Human alphaherpesvirus 1, KOS ATCC VR1493, Vero 76, 72 h
# [7] = tested on: Bovine viral diarrhea virus 1; assay: Antiviral activity against BVDV NADL ATCC VR-534 infected in MDBK cells assessed as protection against virus-induced cytopathic effect after 3 or 4 days by MTT assay; assay type: functional, organism-based; conditions: Bovine viral diarrhea virus isolates and strains, NADL ATCC VR-534, MDBK; summary of the method: as §1
# Coxsackievirus B5 = assay: Antiviral activity against CVB-5 virus Faulkner ATCC VR-185 infected in african green monkey Vero-76 cells after 3 days by plaque reduction assay; assay type: functional, organism-based; conditions: Enterovirus B, Faulkner ATCC VR-185, Vero 76, 72 h
# Vaccinia virus = assay: Antiviral activity against VV Elstree ATCC VR-1549 infected in african green monkey Vero-76 cells after 3 days by plaque reduction assay; assay type: functional, organism-based; conditions: Orthopoxvirus vaccinia, Elstree ATCC VR-1549, Vero 76, 72 h
# [8] = tested on: Human immunodeficiency virus 1; assay: Antiviral activity against HIV-1 3B infected in human MT4 cells assessed as protection against virus-induced cytopathic effect after 4 days by MTT assay; assay type: functional, organism-based; conditions: Human immunodeficiency virus 1, 3B, MT4, 96 h
# Summary of the method: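 MT-4 cells (1 × 10^4/well in RPMI) with or without serial compound dilutions, infected with HIV-1 at 100 CCID50 (m.o.i. 0.01). After 4 days at 37 °C, protection from cytopathogenicity read by MTT. EC50 by linear regression versus untreated controls; mean of three independent determinations.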
# [9] = Cytotoxicity against BHK21 cells assessed as reduction in cell viability after 72 hrs by MTT assay; assay type: cell-based, Mesocricetus auratus, BHK-21; conditions: hamster
# Summary of the method: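 BHK cells seeded at 1 × 10^6 cells/mL in MEM-E with L-glutamine, 1 mM sodium pyruvate, kanamycin and 10% FBS. Mock-infected cells exposed to serial dilutions of compound at 37 °C, 5% CO2, run in parallel with the antiviral assays. Viability by MTT at 72 h. CC50 by linear regression vs untreated controls. Mean of three independent determinations.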
# [10] = Cytotoxicity against african green monkey Vero 76 cells assessed as reduction in cell viability after 48 to 96 hrs by MTT assay; assay type: cell-based; conditions: chlorocebus sabaeus
# Summary of the method: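 Vero-76 cells plated at 4 × 10^5 cells/mL in D-MEM with L-glutamine, kanamycin and 10% FBS. Incubated with serial dilutions of test compounds at 37 °C, 5% CO2 for 48-96 h. Viability by MTT. CC50 by linear regression relative to untreated cells. Mean of three independent runs.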
# Yellow fever virus = assay: Antiviral activity against YFV 17-D vaccine (Stamaril Pasteur J07B01) infected in BHK21 cells assessed as protection against virus-induced cytopathic effect after 3 or 4 days by MTT assay; assay type: functional, organism-based; conditions: BHK-21; summary of the method: as §1
Compound,EC50 [1],CC50 at 96 h [2],EC50 [3],EC50 [4],CC50 at 72 h [5],EC50 [6],EC50 (Human alphaherpesvirus 1),EC50 [7],EC50 (Coxsackievirus B5),EC50 (Vaccinia virus),EC50 [8],CC50 at 72 h [9],CC50 [10],EC50 (Yellow fever virus)
O=c1c(Cc2ccccc2)nc2cc3cccnc3c(Cl)c2n1C1CCCCC1,> 20 µM,34 µM,> 20 µM,> 20 µM,> 100 µM,> 20 µM,> 20 µM,5 µM,> 20 µM,> 20 µM,> 34 µM,20 µM,20 µM,> 20 µM
O=[N+]([O-])c1ccc(COc2nc3cc4cccnc4c(Cl)c3nc2-c2ccccc2)cc1,> 100 µM,> 100 µM,> 100 µM,> 100 µM,> 100 µM,> 100 µM,> 100 µM,> 100 µM,> 100 µM,> 100 µM,> 100 µM,> 100 µM,> 100 µM,> 100 µM
CCCn1c(-c2ccccc2)nc2cc3cccnc3cc21,> 100 µM,62 µM,> 90 µM,> 90 µM,> 100 µM,> 90 µM,> 90 µM,> 100 µM,13 µM,> 90 µM,> 62 µM,> 100 µM,90 µM,> 100 µM
O=c1c(-c2ccccc2)nc2c(Cl)c3ncccc3cc2n1Cc1ccccc1,> 100 µM,88 µM,> 90 µM,> 90 µM,> 100 µM,> 90 µM,> 100 µM,46 µM,> 90 µM,> 90 µM,> 88 µM,> 100 µM,90 µM,> 100 µM
CC(C)c1nc2c(Cl)c3ncccc3cc2[nH]c1=O,> 100 µM,> 100 µM,> 100 µM,> 100 µM,> 100 µM,> 100 µM,> 100 µM,> 100 µM,> 100 µM,> 100 µM,> 100 µM,> 100 µM,> 100 µM,> 100 µM
CCOc1nc2cc3cccnc3c(Cl)c2nc1-c1ccccc1,> 100 µM,> 100 µM,> 50 µM,> 50 µM,> 100 µM,> 50 µM,> 50 µM,73 µM,> 50 µM,> 50 µM,> 100 µM,> 100 µM,50 µM,> 100 µM
CCn1c(=O)c(-c2ccccc2)nc2c(Cl)c3ncccc3cc21,> 100 µM,> 100 µM,> 60 µM,> 60 µM,> 100 µM,> 60 µM,> 60 µM,> 100 µM,> 60 µM,> 60 µM,> 100 µM,> 100 µM,60 µM,> 100 µM
COc1nc2cc3cccnc3c(Cl)c2nc1Cc1ccccc1,> 100 µM,> 100 µM,> 100 µM,> 100 µM,> 100 µM,> 100 µM,> 100 µM,6 µM,> 100 µM,> 100 µM,> 100 µM,> 100 µM,> 100 µM,> 100 µM
